Experimental data published in ChEMBL document CHEMBL1142998, “Structure-activity relationship study of tricyclic necroptosis inhibitors” (J Med Chem, 2007).
Calls of active or inactive are those of the source. The calls are words filed in the database; no cut-off is given here.

Each compound was assayed on L929 (assay: Inhibition of zVAD.fmk-induced necroptosis in mouse L929 cells assessed as cell viability at 30 uM after 24 hrs).
Type: functional, cell-based
In short: (§1)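 L929 cells, 100000 cells/mL, challenged with 10 ng/mL human TNF-α or 100 µM zVAD.fmk alongside compound at 30 µM or DMSO, 24 h, 37 °C, 5% CO2; final DMSO 0.5%, duplicates. Viability by luminescent ATP assay, corrected for nonspecific compound toxicity; mean % viability ± SD from two independent experiments.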

In the case of `COc1ccc([C@H]2[C@H]3CCc4ccc(OC)cc4C3=NN2C(C)=O)cc1`, the Activity is reported as “inactive”.
With `CN1C(=O)N[C@H](Cc2c[nH]c3c(Cl)cccc23)C1=O` (racemic) the Activity was “Active”.

These compounds were tested on L929 (assay: Inhibition of TNF alpha-induced necroptosis in mouse L929 cells assessed as cell viability at 30 uM after 24 hrs).
Type: functional, cell-based
In short: as §1

In the case of `COc1ccc([C@H]2[C@H]3CCc4ccc(OC)cc4C3=NN2C(C)=O)cc1`, the Activity is reported as “Active”.
For `CN1C(=O)N[C@H](Cc2c[nH]c3c(Cl)cccc23)C1=O` (racemic), the Activity was “Active”.

The compounds below were run on Jurkat (assay: Inhibition of TNF alpha-induced necroptosis in FADD-deficient variant human Jurkat T cells assessed as cell viability after 24 hrs).
Type: functional, cell-based
In short: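 FADD-deficient human Jurkat T cells at 500000 cells/mL exposed to 10 ng/mL human TNF-α plus compound at 11 concentrations (0.029–100 µM), each in duplicate, 24 h, 37 °C, 5% CO2; final DMSO 0.5%. ATP luminescence viability expressed relative to compound alone (TNF/compound signal ratio). EC50 from variable-slope sigmoid nonlinear regression; two independent experiments unless noted.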

First: COc1ccc([C@H]2[C@@H]3CCc4ccc(F)cc4C3=NN2C(C)=O)cc1
Second: COc1ccc([C@H]2[C@H]3CCc4ccc(F)cc4C3=NN2C(C)=O)cc1
The EC50 of the first is 9.6-fold higher: 2.7 µM for the first, 0.28 µM for the second. The second is the more potent here.

Going from `CCN1N=C2c3cc(OC)ccc3CC[C@@H]2[C@@H]1c1ccc(OC)cc1` to `CCC(=O)N1N=C2c3cc(OC)ccc3CC[C@@H]2[C@@H]1c1ccc(OC)cc1`, the EC50 falls from over 100 µM to 0.15 µM.

Going from `COc1ccc([C@H]2[C@H]3CCc4ccc(OC)cc4C3=NN2C(=N)N)cc1` to `COc1ccc([C@H]2[C@H]3CCc4ccc(OC)cc4C3=NN2C(N)=O)cc1`, the EC50 falls from over 100 µM to 4.3 µM. The second is the more potent here.

Compared with `COc1ccc([C@H]2[C@H]3CCc4ccc(OC)cc4C3=NN2C(=O)COC(C)=O)cc1`, `COCC(=O)N1N=C2c3cc(OC)ccc3CC[C@@H]2[C@@H]1c1ccc(OC)cc1` is 7-fold lower in EC50: 3.1 µM for the first, 0.44 µM for the second. The second is the more potent here.

First: COc1ccc([C@H]2[C@H]3CCc4ccc(OCc5ccccc5)cc4C3=NN2C(C)=O)cc1
Second: COc1ccc2c(c1)C1=NN(C(C)=O)[C@@H](c3ccc(OCc4ccccc4)cc3)[C@H]1CC2
The EC50 of the first is lower: 5 µM for the first, over 100 µM for the second. The first is the more potent here.

`COc1ccc2c(c1)C1=NN(C(C)=O)[C@@H](c3ccc4c(c3)OCO4)[C@H]1CC2` and `COc1ccc2c(c1)C1=NN(C(C)=O)[C@@H](c3ccc4c(c3)OCCO4)[C@H]1CC2` are within 1.5-fold of each other in EC50: 2.6 µM for the first, 2.1 µM for the second.

First: CC(=O)N1N=C2c3cc(C)ccc3OC[C@H]2[C@@H]1c1ccc(F)cc1
Second: CC(=O)N1N=C2c3cc(C)ccc3OC[C@@H]2[C@@H]1c1ccc(F)cc1
The EC50 of the first is higher: over 100 µM for the first, 11.6 µM for the second.

Going from `COc1ccc2c(c1)C1=NN(C(C)=O)[C@@H](c3ccc(F)cc3)[C@@H]1CC2` to `COc1ccc2c(c1)C1=NN(C(C)=O)[C@@H](c3ccc(F)cc3)[C@H]1CC2`, the EC50 falls from 3.7 µM to 0.96 µM (3.9-fold). The second is the more potent here.

Compared with `COc1ccc2c(c1)C1=NN(C(C)=O)[C@@H](c3ccc(SC)cc3)[C@H]1CC2`, `COc1ccc2c(c1)C1=NN(C(C)=O)[C@@H](c3ccc(O)cc3)[C@H]1CC2` is 5.4-fold higher in EC50: 1.1 µM for the first, 5.9 µM for the second. The first is the more potent here.

First: COc1ccc([C@H]2[C@H]3C[C@H](N(C)C)c4ccc(OC)cc4C3=NN2C(C)=O)cc1
Second: COc1ccc([C@H]2[C@H]3C[C@H](N)c4ccc(OC)cc4C3=NN2C(C)=O)cc1
The EC50 of the first is 4.2-fold higher: 5.1 µM for the first, 1.2 µM for the second. The second is the more potent here.

First: COc1ccc2c(c1)C1=NN(C(C)=O)[C@@H](c3ccc([N+](=O)[O-])cc3)[C@H]1CC2
Second: COc1ccc([C@H]2[C@@H]3CCc4ccc([N+](=O)[O-])cc4C3=NN2C(C)=O)cc1
The EC50 of the first is lower: 1.8 µM for the first, over 100 µM for the second. The first is the more potent here.

Compared with `COc1ccc2c(c1)C1=NN(C(C)=O)[C@@H](c3cccc(F)c3)[C@H]1CC2`, `COc1ccc2c(c1)CC[C@H]1C2=NN(C(C)=O)[C@H]1c1ccc(F)cc1` is higher in EC50: 0.68 µM for the first, over 100 µM for the second. The first is the more potent here.

Compared with `COc1ccc2c(c1)CC[C@@H]1C2=NN(C(C)=O)[C@H]1c1ccc(F)cc1`, `COc1ccc2c(c1)C1=NN(C(C)=O)[C@@H](c3ccc(F)cc3)[C@H]1CO2` is lower in EC50: over 100 µM for the first, 4.8 µM for the second.

`COc1ccc([C@H]2[C@H]3CCc4cccc(OC)c4C3=NN2C(C)=O)cc1` and `COc1ccc([C@H]2[C@H]3CCc4c(OC)cccc4C3=NN2C(C)=O)cc1` cannot be ordered by EC50: over 50 µM for the first, over 100 µM for the second.

`CNC(=S)N1N=C2c3cc(OC)ccc3CC[C@@H]2[C@@H]1c1ccc(OC)cc1` and `COc1ccc([C@H]2[C@H]3CCc4ccc(OC)cc4C3=NN2C(N)=S)cc1` are within 1.5-fold of each other in EC50: 7.9 µM for the first, 8.8 µM for the second.

Compared with `CN1C(=O)N[C@H](Cc2c[nH]c3c(Cl)cccc23)C1=O` (racemic), `CC(=O)N1N=C2c3ccccc3CC[C@@H]2[C@@H]1c1ccc(F)cc1` is 26-fold higher in EC50: 0.21 µM for the first, 5.4 µM for the second.

Going from `CC(=O)N1N=C2c3cc(O)ccc3CC[C@@H]2[C@@H]1c1ccc(O)cc1` to `COc1ccc([C@H]2[C@H]3CCc4ccc([N+](=O)[O-])cc4C3=NN2C(C)=O)cc1`, the EC50 falls from over 100 µM to 3.5 µM.

Compared with `COc1ccc([C@H]2[C@H]3CCc4ccc(OCCN5CCOCC5)cc4C3=NN2C(C)=O)cc1`, `COc1ccc([C@H]2[C@H]3CCc4ccccc4C3=NN2C(C)=O)cc1` is lower in EC50: over 50 µM for the first, 0.84 µM for the second.

`COc1ccc2c(c1)C1=NN(C(C)=O)[C@@H](c3ccccc3OC)[C@H]1CC2` and `COc1cc2c(cc1OC)C1=NN(C(C)=O)[C@@H](c3ccc(F)cc3)[C@H]1CC2` cannot be ordered by EC50: over 100 µM for the first, over 100 µM for the second.

Work on `COc1ccc([C@H]2[C@H]3CCc4ccc(OC)cc4C3=NN2C=O)cc1` yielded an EC50 of 0.92 µM.
